Experimental data published in paper PMC6468299 (Nucleic Acids Research, 2019).
Like-named read-outs stand apart in the source and are kept apart here. Blank lines part the entries; values can stand above or below the compound they belong to.

Columns and labels:
DNA polymerase β (Pol-β) = DNA polymerase β (Pol-β) (Homo sapiens, UniProt P06746); assay: DNA polymerase inhibition assay, Pol-β; type: biochemical; conditions: 1 h, 3H-dTTP incorporation
Summary of the method: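 Reactions contained 25 μM each dATP/dCTP/dGTP, 25 nM TTP plus 1 μCi ³H-TTP, 160 nM template/primer, and serially diluted test nucleotide (0–200 μM). Incubation was 1 h at 37°C. DNA was TCA-precipitated, washed and counted; inhibition was taken from reduced incorporation. ddNTPs served as positive control.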

DNA polymerase α (Pol-α) = target: T1, DNA polymerase α (Pol-α) (Homo sapiens, UniProt P09884); assay: DNA polymerase inhibition assay, Pol-α; type: biochemical
T1 sequence (P09884 1-1462): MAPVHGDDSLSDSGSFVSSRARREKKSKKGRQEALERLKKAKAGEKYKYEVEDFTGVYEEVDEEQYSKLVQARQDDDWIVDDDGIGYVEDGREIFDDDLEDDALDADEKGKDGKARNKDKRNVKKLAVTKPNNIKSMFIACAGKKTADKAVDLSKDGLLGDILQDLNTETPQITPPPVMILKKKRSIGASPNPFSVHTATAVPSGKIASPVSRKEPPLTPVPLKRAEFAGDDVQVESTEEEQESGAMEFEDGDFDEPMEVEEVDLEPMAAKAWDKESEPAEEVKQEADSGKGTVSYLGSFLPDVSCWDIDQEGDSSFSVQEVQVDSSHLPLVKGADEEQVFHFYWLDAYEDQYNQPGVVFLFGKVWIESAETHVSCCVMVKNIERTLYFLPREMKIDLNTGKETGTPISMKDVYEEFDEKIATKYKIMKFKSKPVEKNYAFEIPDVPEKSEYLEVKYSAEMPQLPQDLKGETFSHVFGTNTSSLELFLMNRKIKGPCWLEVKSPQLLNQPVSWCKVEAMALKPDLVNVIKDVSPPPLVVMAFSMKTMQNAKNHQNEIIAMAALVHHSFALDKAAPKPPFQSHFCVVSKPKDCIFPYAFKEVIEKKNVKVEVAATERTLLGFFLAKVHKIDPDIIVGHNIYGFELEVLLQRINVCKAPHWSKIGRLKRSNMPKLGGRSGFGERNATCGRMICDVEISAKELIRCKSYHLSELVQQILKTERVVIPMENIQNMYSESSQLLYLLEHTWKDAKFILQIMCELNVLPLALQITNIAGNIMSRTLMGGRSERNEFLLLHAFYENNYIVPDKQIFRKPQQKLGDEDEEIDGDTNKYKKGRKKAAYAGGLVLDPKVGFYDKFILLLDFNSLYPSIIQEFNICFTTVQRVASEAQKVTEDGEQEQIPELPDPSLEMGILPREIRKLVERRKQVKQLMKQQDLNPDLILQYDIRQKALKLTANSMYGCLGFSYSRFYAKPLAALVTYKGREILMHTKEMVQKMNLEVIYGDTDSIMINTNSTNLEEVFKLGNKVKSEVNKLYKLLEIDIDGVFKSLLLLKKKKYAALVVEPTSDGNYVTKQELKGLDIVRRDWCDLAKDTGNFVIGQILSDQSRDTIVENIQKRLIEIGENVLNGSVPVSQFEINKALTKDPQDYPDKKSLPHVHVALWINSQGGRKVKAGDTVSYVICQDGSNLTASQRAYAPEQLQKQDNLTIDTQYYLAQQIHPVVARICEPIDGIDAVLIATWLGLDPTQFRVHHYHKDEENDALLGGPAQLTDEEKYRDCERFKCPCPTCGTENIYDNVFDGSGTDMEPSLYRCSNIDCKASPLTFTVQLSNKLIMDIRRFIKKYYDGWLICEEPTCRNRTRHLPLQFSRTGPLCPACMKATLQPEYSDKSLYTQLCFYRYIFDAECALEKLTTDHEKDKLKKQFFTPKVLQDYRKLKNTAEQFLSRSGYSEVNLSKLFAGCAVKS

DNA polymerase γ (Pol-γ) = target: T2, DNA polymerase γ (Pol-γ) (Homo sapiens, UniProt P54098); assay: DNA polymerase inhibition assay, Pol-γ; type: biochemical; conditions: 1 h, 3H-dTTP incorporation
T2 sequence (P54098 1-1239): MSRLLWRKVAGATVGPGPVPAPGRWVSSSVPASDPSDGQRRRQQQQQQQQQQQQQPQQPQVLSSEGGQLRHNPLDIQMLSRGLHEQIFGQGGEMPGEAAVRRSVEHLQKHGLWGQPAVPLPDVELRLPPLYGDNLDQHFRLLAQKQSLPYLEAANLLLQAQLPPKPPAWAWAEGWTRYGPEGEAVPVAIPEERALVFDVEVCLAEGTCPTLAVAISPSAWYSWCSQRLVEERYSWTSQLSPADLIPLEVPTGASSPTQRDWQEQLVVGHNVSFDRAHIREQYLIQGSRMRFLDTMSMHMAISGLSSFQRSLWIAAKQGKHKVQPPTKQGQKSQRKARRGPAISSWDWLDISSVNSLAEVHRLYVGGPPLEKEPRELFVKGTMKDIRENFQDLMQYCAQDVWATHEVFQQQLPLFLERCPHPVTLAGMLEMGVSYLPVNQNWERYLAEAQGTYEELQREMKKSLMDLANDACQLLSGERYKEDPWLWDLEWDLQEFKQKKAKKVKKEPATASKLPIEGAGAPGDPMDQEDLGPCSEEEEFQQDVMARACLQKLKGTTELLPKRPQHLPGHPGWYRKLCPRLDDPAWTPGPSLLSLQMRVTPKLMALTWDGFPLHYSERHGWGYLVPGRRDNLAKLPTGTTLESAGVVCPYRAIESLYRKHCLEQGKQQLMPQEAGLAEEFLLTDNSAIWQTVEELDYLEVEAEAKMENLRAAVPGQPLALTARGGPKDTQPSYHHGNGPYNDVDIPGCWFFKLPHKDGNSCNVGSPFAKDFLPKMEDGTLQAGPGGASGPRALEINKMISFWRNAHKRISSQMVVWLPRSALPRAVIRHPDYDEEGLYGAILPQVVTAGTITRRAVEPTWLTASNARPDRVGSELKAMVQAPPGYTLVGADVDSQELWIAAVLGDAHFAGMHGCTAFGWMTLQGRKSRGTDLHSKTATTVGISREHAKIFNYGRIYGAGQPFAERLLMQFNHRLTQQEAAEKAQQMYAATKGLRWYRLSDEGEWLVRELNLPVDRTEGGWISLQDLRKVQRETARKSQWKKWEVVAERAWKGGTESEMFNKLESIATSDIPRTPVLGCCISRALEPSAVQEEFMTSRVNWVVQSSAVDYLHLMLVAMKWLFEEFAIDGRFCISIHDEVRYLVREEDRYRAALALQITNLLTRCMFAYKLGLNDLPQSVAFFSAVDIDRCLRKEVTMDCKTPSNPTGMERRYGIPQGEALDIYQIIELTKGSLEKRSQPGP
Summary of the method: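 Reactions contained 25 μM each dATP/dCTP/dGTP, 25 nM TTP plus 1 μCi ³H-TTP, 160 nM template/primer, and serially diluted test nucleotide (0–200 μM). Incubation was 1 h at 37°C, stopped with TCA (10% final). DNA was precipitated 40 min at 4°C, washed and scintillation-counted; inhibition was taken from reduced radioactivity.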

SNB-78 (CNS) = assay: Cytotoxicity, sulforhodamine B assay, SNB-78; type: cell-based, human; conditions: SNB-78
Summary of the method: (§1)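 Cells were grown 1 week in glucose- or galactose-containing medium, then seeded in 96-well plates. iCell cardiomyocytes were seeded on gelatin-coated plates and grown 5 days. Test compounds in 1:1 ethanol:water were added at each media change on days 0, 3, 7 and 10 (four doses), at up to 250 μM. Final ethanol was 2.5% at 250 μM and 1% otherwise. Total protein was read by sulforhodamine B on day 11. CC50 was fitted from triplicates.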

[1] = Cytotoxicity, sulforhodamine B assay, SNB-78; type: cell-based, human; conditions: human, SNB-78 cells (CNS), day 11
Summary of the method: as §1

[2] = Cytotoxicity, sulforhodamine B assay, SkMC; type: cell-based, human; conditions: human, SkMC cells (muscle), CC50, SkMC, day 11
Summary of the method: as §1

[3] = Cytotoxicity, sulforhodamine B assay, iCell cardiomyocytes; type: cell-based; conditions: human, iCell cardiomyocytes (heart)
Summary of the method: as §1

[4] = Cytotoxicity, sulforhodamine B assay, Molt-4; type: cell-based, human; conditions: human, Molt-4 cells (blood), day 11
Summary of the method: as §1

[5] = Cytotoxicity, sulforhodamine B assay, HepG2; type: cell-based, human; conditions: human, HepG2 cells (liver), day 11, four doses
Summary of the method: as §1

[6] = Cytotoxicity, sulforhodamine B assay, Caki-1; type: cell-based, human; conditions: human, Caki-1 cells (kidney), day 11
Summary of the method: as §1

[7] = Cytotoxicity, sulforhodamine B assay, COLO 205; type: cell-based, human; conditions: human, COLO 205 cells (intestine), day 11
Summary of the method: as §1

[8] = Pol-α, 1 h, 3H-dTTP incorporation

IC50 (DNA polymerase β (Pol-β)): > 200 µM
IC90 (DNA polymerase β (Pol-β)): > 200 µM
IC50 (DNA polymerase α (Pol-α); [8]): > 200 µM
IC90 (DNA polymerase α (Pol-α); [8]): > 200 µM
IC50 (DNA polymerase γ (Pol-γ)): > 200 µM
IC90 (DNA polymerase γ (Pol-γ)): > 200 µM
Compound: O=P(O)(O)OP(=O)(O)OP(=O)(O)OC[C@H]1O[C@@H](n2cnc3c(O)ncnc32)[C@H](F)[C@@H]1O [2′-F-ITP]

Compound: C[C@@]1(CO)[C@H](O)CC[C@@]2(C)[C@H]1CC[C@H]1C[C@@H]3C[C@@]12CC[C@]3(O)CO [Aphidicolin, reference compound]
IC90 (DNA polymerase α (Pol-α)): 16.5 µM

Compound: CC(C)OC(=O)[C@H](C)N[P@](=O)(OC[C@H]1O[C@@H](n2ccc(=O)[nH]c2=O)[C@](C)(F)[C@@H]1O)Oc1ccccc1 [SOF, Sofosbuvir]
decrease of CC50 in galactose compared to glucose media (SNB-78 (CNS)): 2–10 fold
CC50 at 11 days ([1]; CC50, SNB-78, Galactose media): 120 µM
CC50 at 11 days ([1]; CC50, SNB-78, Glucose media): > 250 µM
CC50 at 11 days ([2]; Galactose media): > 250 µM
CC50 at 11 days ([2]; Glucose media): > 250 µM
CC50 at 11 days [3]: > 250 µM
CC50 at 11 days ([4]; CC50, Molt-4, Galactose media): > 250 µM
CC50 at 11 days ([4]; CC50, Molt-4, Glucose media): > 250 µM
CC50 at 11 days ([5]; CC50, HepG2, Galactose media): 97 µM
CC50 at 11 days ([5]; CC50, HepG2, Glucose media): 114 µM
CC50 at 11 days ([6]; CC50, Caki-1, Galactose media): > 250 µM
CC50 at 11 days ([6]; CC50, Caki-1, Glucose media): > 250 µM
CC50 at 11 days ([7]; CC50, COLO 205, Galactose media): 123 µM
CC50 at 11 days ([7]; CC50, COLO 205, Glucose media): 155 µM

IC50 (DNA polymerase β (Pol-β)): 0.06 µM
IC90 (DNA polymerase β (Pol-β)): 0.65 µM
IC50 (DNA polymerase γ (Pol-γ)): 0.35 µM
IC90 (DNA polymerase γ (Pol-γ)): 8.65 µM
Compound: dideoxy nucleoside 5′ triphosphates [ddNTP, reference compound]
